Active and inactive are the calls of the source. The calls are words filed in the database; no cut-off is given here.
Experiments:
[1] = molecular target: T1, Lysine-specific demethylase 5A (Homo sapiens, UniProt P29375); experiment: Inhibition of KDM5A ARID/PhD1 domain deletion mutant (1 to 739 residues) (unknown origin) using H3 ( 1 to 24 residues) K4me3 as substrate preincubated for 15 min followed by substrate addition measured after 15 mins by FDH-coupled demethylase assay
[2] = molecular target: Lysine-specific demethylase 6A (Homo sapiens, UniProt O15550); experiment: Inhibition of KDM6A (880 to 1401 residues) (unknown origin) using H3 ( 21 to 44 residues) K27me3 as substrate preincubated for 15 min followed by substrate addition measured after 15 mins by FDH-coupled demethylase assay
Lysine-specific demethylase 6A, sequence (O15550 whole entry, the tested form may be a part): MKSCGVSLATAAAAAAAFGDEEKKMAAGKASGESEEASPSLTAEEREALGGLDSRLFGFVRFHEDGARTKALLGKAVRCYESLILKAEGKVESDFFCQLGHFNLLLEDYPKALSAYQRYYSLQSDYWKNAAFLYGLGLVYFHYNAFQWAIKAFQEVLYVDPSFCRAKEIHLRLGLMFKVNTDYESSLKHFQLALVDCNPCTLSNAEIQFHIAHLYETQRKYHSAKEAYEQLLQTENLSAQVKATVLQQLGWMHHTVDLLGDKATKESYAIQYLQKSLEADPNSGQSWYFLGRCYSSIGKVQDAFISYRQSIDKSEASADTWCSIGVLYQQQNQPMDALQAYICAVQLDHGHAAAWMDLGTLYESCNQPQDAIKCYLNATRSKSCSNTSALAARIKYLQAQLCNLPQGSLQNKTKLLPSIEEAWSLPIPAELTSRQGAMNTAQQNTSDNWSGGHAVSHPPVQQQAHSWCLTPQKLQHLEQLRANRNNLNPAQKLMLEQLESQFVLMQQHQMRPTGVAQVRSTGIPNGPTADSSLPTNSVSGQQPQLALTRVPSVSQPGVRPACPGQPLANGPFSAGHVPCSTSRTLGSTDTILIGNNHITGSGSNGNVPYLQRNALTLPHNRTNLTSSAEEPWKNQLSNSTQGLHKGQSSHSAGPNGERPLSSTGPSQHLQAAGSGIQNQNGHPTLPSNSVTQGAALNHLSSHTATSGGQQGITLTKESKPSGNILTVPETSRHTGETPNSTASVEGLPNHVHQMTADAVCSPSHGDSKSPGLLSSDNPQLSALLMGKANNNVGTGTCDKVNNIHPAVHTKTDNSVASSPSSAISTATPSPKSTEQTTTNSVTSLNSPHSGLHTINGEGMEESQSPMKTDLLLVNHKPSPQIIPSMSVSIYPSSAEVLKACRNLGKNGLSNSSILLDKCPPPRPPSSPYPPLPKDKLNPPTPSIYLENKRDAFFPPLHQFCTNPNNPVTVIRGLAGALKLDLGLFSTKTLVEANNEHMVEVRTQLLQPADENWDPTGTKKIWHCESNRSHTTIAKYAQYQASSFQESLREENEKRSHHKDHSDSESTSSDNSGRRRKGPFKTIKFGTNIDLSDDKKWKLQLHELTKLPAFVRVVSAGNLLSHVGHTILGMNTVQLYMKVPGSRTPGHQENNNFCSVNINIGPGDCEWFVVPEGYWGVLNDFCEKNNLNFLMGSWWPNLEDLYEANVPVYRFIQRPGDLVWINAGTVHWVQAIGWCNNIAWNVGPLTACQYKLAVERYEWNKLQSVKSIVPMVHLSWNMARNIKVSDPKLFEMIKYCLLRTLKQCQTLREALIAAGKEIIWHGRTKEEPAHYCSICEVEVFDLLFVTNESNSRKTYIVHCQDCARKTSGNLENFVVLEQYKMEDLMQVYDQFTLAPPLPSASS

[3] = molecular target: T1, Lysine-specific demethylase 5A; experiment: Binding affinity to KDM5A ARID/PhD1 domain deletion mutant (1 to 588 residues) (unknown origin) by ITC assay
Homo sapiens [4] = species: Homo sapiens; experiment: Selectivity ratio of IC50 for KDM4A (1 to 350 residues) (unknown origin) to IC50 for KDM5A ARID/PhD1 domain deletion mutant (1 to 739 residues) (unknown origin)
Homo sapiens [5] = species: Homo sapiens; experiment: Selectivity ratio of IC50 for KDM5A ARID/PhD1 domain deletion mutant (1 to 739 residues) (unknown origin) to IC50 for KDM6A (880 to 1401 residues) (unknown origin)
[6] = molecular target: T2, Lysine-specific demethylase 4A (Homo sapiens, UniProt O75164); experiment: Inhibition of KDM4A (1 to 350 residues) (unknown origin) using H3 ( 1 to 15 residues) K9me3 as substrate preincubated for 15 min followed by substrate addition measured after 15 mins by FDH-coupled demethylase assay
T2 sequence (O75164 whole entry): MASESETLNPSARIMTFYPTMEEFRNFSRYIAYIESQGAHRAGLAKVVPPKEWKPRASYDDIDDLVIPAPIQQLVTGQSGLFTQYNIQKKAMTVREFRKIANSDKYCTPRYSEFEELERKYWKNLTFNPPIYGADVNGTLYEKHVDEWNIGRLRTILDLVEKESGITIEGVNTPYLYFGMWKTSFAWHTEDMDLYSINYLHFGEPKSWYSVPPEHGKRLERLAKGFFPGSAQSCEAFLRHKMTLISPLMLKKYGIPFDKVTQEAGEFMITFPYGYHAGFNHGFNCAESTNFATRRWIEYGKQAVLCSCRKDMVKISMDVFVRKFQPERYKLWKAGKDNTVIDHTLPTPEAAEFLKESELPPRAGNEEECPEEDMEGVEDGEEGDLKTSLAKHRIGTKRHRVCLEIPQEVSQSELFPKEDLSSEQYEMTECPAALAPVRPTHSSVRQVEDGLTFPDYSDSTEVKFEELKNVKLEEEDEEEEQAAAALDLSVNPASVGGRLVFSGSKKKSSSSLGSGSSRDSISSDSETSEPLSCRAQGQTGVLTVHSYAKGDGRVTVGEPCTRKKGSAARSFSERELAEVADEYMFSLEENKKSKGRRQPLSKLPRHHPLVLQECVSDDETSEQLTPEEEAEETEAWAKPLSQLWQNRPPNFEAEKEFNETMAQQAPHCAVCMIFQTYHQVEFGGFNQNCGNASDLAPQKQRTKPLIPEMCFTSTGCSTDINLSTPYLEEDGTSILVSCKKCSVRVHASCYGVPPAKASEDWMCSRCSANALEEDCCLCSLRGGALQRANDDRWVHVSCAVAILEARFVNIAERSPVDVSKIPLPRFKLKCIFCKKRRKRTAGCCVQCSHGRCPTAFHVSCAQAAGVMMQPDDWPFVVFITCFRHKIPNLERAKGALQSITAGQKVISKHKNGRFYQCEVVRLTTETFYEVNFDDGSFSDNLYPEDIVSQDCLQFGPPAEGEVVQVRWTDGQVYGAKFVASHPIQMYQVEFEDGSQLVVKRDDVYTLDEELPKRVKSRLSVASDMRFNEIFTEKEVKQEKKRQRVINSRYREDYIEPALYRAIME

BT-474 = experiment: Growth inhibition of human BT474 cells at 0.11 to 3.5 uM measured every 4 hrs for 300 hrs by IncuCyte live cell imaging method; type: functional, cell-based
Method in brief: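 BT474 cells grown with compound; percent confluence tracked by IncuCyte live-cell imaging every 4 h over 300 h.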

[7] = Metabolic stability in human BT474 cell culture media assessed as parent compound remaining at 10 uM after 24 hrs by LC-MS/MS analysis; type: physicochemical; details: read-out: Stability
[8] = Effective permeability of the compound at pH 7.4 by PAMPA; type: ADME; details: for Papp: read-out: Peff
Method in brief: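 PAMPA with a lipid/dodecane artificial membrane and pH 7.4 buffer in donor and acceptor wells. Compounds diluted from 10 mM DMSO stock to 0.05 mM final, 0.5% DMSO. Donor stirred during a 30 min permeation at room temperature. Donor and acceptor concentrations read by UV. Permeability given in 10−6 cm s−1: >100 high, 10–100 moderate, <10 low.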

[9] = molecular target: T1, Lysine-specific demethylase 5A; experiment: Irreversible inhibition of KDM5A ARID/PhD1 domain deletion mutant (1 to 739 residues) (unknown origin) using alpha-KG measured immediately by succinate-glo demethylase assay
Method in brief: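 Compound and KDM5A(1−739)ΔAP either without preincubation or preincubated 20 min before αKG addition; activity read by Succinate-Glo.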

[10] = molecular target: T2, Lysine-specific demethylase 4A; experiment: Irreversible inhibition of recombinant KDM4A (1 to 350 residues) (unknown origin) expressed in Escherichia coli using H3 (1 to 21 residues) K9me3 as substrate preincubated for 10 mins followed by substrate/alphaKG/(NH4)2Fe(SO4)2 addition measured after 1 hr by alphaLISA assay
Method in brief: (§1)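 AlphaLISA using antibody to H3K4 (KDM5B) or H3K9 (KDM4A) methylation to detect demethylation of enzyme-specific histone peptides. Both enzymes are recombinant catalytic domains from E. coli, tested at the same enzyme concentration.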

Homo sapiens [11] = species: Homo sapiens; experiment: Selectivity ratio of IC50 for recombinant KDM4A (1 to 350 residues) (unknown origin) to IC50 for recombinant KDM5B ARID/PhD1 domain deletion (1 to 755 residues) (unknown origin); method in brief: as §1
[12] = molecular target: T1, Lysine-specific demethylase 5A; experiment: Irreversible inhibition of KDM5A ARID/PhD1 domain deletion mutant (1 to 739 residues) (unknown origin) using 10 uM alpha-KG by succinate-glo demethylase assay
Method in brief: (§2)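 KDM5A(1−739)ΔAP (0.8 μM) preincubated 20 min with 2-fold serial dilutions of compound. Reaction started with αKG (10, 100 or 1000 μM) and H3(1−24)K4me3 (60 μM), 10 μM (NH4)2Fe(SO4)2, 100 μM ascorbate, 50 mM HEPES pH 8.0, 5% DMSO. Run 10 min at ambient temperature, n = 3; succinate read by Succinate-Glo luminescence.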

[13] = molecular target: T1, Lysine-specific demethylase 5A; experiment: Irreversible inhibition of KDM5A ARID/PhD1 domain deletion mutant (1 to 739 residues) (unknown origin) using 100 uM alpha-KG by succinate-glo demethylase assay; method in brief: as §2
[14] = molecular target: T1, Lysine-specific demethylase 5A; experiment: Irreversible inhibition of KDM5A ARID/PhD1 domain deletion mutant (1 to 739 residues) (unknown origin) using alpha-KG by succinate-glo demethylase assay; method in brief: as §2
[15] = molecular target: T1, Lysine-specific demethylase 5A; experiment: Irreversible inhibition of KDM5A ARID/PhD1 domain deletion mutant (1 to 739 residues) (unknown origin) at 100 uM using alpha-KG measured after 4 times of buffer exchange by succinate-glo demethylase assay
Method in brief: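 Enzyme–inhibitor complex preformed ([E] = 5 μM, initial [I] = 100 μM), then four buffer exchanges before Succinate-Glo activity measurement.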

[16] = molecular target: T1, Lysine-specific demethylase 5A; experiment: Binding affinity to KDM5A ARID/PhD1 domain deletion mutant (1 to 588 residues) (unknown origin) assessed as covalent modification of enzyme at 0.5 mM after 30 mins by ESI-tandem-MS analysis
[17] = Drug level in human BT474 cell culture media treated with isopropyl 2-((3-Aminophenyl)(2-(piperidin-1-yl)-ethoxy)methyl)thieno[3,2-b]pyridine-7-carboxylate at 10 uM after 24 hrs by LC-MS/MS analysis; type: physicochemical
[18] = molecular target: T1, Lysine-specific demethylase 5A; experiment: Irreversible inhibition of KDM5A ARID/PhD1 domain deletion mutant (1 to 739 residues) (unknown origin) using 1000 uM alpha-KG by succinate-glo demethylase assay; method in brief: as §2
[19] = molecular target: T1, Lysine-specific demethylase 5A; experiment: Irreversible inhibition of 0.8 uM KDM5A ARID/PhD1 domain deletion mutant (1 to 739 residues) (unknown origin) using 100 uM alpha-KG by succinate-glo demethylase assay
Method in brief: (§3)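 Succinate-Glo run with KDM5A(1−739)ΔAP at varied enzyme concentration and 100 μM αKG. H3(1−24)K4me3 60 μM, Fe(II) 10 μM, ascorbate 100 μM, HEPES pH 8.0, 5% DMSO.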

[20] = molecular target: T1, Lysine-specific demethylase 5A; experiment: Irreversible inhibition of 1.6 uM KDM5A ARID/PhD1 domain deletion mutant (1 to 739 residues) (unknown origin) using 100 uM alpha-KG by succinate-glo demethylase assay; method in brief: as §3
[21] = molecular target: T1, Lysine-specific demethylase 5A; experiment: Irreversible inhibition of KDM5A ARID/PhD1 domain deletion mutant (1 to 739 residues) (unknown origin)
Method in brief: (§4)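 KDM5A (0.8 μM) preincubated with five inhibitor concentrations (0.01–5 μM). At each time point, mixture added to H3 peptide (60 μM) and αKG (100 μM) and stopped after 7 min. Log % remaining activity plotted against preincubation time; negative slopes fitted by nonlinear regression against [I] to give kinact and KI.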

[22] = molecular target: T1, Lysine-specific demethylase 5A; experiment: Irreversible inhibition of KDM5A ARID/PhD1 domain deletion mutant (1 to 739 residues) (unknown origin) assessed as Kinact to Ki ratio; method in brief: as §4
[23] = molecular target: T1, Lysine-specific demethylase 5A; experiment: Irreversible inhibition of 0.4 uM KDM5A ARID/PhD1 domain deletion mutant (1 to 739 residues) (unknown origin) using 100 uM alpha-KG by succinate-glo demethylase assay; method in brief: as §3
[24] = molecular target: T1, Lysine-specific demethylase 5A; experiment: Irreversible inhibition of KDM5A ARID/PhD1 domain deletion mutant (1 to 739 residues) (unknown origin) using alpha-KG as substrate by succinate-glo demethylase assay; details: TDE = time-dependent effect; method in brief: as §2
[25] = molecular target: T1, Lysine-specific demethylase 5A; experiment: Inhibition of KDM5A in human MCF7 cells assessed as effect on H3K27me3 methylation levels at 1 to 10 uM after 30 hrs by Western blot analysis; type: cell-based
Method in brief: (§5)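 MCF7 breast cancer cells were exposed to compound, with a 0.1% DMSO control, for 30 or 48 h. Total cell lysates were then probed by Western blot with antibodies to histone methylation marks.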

[26] = molecular target: T1, Lysine-specific demethylase 5A; experiment: Inhibition of KDM5A in human MCF7 cells assessed as effect on H3K4me3 methylation levels at 1 to 10 uM after 30 hrs by Western blot analysis; type: cell-based; method in brief: as §5

T1 sequence (P29375 whole entry, the tested form may be a part): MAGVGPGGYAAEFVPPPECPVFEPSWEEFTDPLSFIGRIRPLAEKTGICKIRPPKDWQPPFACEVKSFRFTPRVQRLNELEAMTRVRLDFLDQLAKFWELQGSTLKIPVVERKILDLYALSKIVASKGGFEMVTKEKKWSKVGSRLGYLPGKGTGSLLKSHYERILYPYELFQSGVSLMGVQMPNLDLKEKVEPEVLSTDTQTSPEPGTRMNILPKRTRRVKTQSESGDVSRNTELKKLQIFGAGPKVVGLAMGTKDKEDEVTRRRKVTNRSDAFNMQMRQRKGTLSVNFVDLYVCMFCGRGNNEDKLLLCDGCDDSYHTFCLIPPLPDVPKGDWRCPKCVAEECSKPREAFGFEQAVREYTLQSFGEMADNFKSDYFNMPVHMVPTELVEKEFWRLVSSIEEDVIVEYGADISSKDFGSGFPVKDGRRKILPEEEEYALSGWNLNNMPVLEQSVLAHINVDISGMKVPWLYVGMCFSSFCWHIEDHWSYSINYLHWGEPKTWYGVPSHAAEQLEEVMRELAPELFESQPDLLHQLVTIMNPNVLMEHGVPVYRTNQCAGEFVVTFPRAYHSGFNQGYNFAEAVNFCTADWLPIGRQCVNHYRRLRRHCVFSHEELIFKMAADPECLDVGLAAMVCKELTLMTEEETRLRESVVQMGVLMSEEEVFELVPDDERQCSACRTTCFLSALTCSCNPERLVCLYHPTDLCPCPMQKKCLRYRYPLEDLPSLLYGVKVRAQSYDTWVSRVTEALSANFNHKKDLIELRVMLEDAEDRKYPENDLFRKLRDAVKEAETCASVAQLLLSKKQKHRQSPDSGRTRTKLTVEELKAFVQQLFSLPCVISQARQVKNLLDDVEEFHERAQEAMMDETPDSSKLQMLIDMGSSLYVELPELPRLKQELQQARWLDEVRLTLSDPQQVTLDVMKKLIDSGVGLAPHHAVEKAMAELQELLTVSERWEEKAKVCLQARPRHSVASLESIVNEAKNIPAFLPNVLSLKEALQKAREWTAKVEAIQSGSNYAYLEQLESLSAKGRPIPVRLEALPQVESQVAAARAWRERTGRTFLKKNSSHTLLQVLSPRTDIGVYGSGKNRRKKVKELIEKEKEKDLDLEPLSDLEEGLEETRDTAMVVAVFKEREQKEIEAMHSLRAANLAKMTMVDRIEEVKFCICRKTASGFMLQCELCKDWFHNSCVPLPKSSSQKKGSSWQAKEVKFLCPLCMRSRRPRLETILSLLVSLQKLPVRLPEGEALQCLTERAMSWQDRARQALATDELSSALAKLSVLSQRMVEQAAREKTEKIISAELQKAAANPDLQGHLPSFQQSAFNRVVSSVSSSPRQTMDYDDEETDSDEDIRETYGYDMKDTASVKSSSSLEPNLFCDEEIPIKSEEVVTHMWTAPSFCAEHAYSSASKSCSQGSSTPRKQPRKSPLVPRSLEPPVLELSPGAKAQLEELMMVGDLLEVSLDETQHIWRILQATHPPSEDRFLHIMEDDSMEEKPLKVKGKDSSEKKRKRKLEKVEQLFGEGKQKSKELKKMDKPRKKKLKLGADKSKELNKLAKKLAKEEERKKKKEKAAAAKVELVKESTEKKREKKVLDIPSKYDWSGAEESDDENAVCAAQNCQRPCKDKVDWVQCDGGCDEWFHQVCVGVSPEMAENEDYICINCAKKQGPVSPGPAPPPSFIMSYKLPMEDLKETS

| SMILES | IC50 [1] [µM] | IC50 [2] [µM] | Kd [3] [µM] | Ratio IC50 (Homo sapiens [4]) | Ratio IC50 (Homo sapiens [5]) | IC50 [6] [µM] | remaining at 24 h, 10 µM [7] [%] | IC50 [10] [µM] | Ratio IC50 (Homo sapiens [11]) | further results |
| --- | --- | --- | --- | --- | --- | --- | --- | --- | --- | --- |
| C=CC(=O)N1CCCN(c2cc(NCCC(=O)O)nc(-c3ccccn3)n2)CC1 | 71 | 39 | 6 | 3.2 to 3.6 | 1.5 to 1.8 | 230 | – | – | – | – |
| CN1CCCC1CCOC(c1cc2nccc(C(=O)O)c2[nH]1)c1ccccc1Cl (configuration not stated) | – | – | 0.15 | – | – | – | – | – | – | – |
| CC(C)OC(=O)c1ccnc2cc(C(OCCN3CCCCC3)c3cccc(N)c3)sc12 (configuration not stated) | – | – | – | – | – | – | 75 | – | – | growth inhibition (GI) (BT-474): Active; Peff [8]: 1018 ×10⁻⁶ cm/s |
| C=CS(=O)(=O)N1CCCN(c2cc(NCCC(=O)O)nc(-c3ccccn3)n2)CC1 | 83 | 55 | 9 | 3.2 to 3.6 | 1.5 to 1.8 | 290 | – | – | – | – |
| Nc1cccc(C(OCCN2CCCCC2)c2cc3nccc(C(=O)O)c3s2)c1 (configuration not stated) | – | – | – | – | – | – | 93 | 4.2 | 8.6 | IC50 [9]: 5.5 µM; IC50 [12]: 0.7 µM; IC50 [13]: 5.4 µM; IC50 [14]: 4.9 µM; inhibition [15]: inactive; Activity [16]: inactive; Drug metabolism [17]: Metabolite_Detected; IC50 [18]: > 100 µM; Papp [8]: 52.7 ×10⁻⁶ cm/s |
| O=C(O)CCNc1cc(N2CCc3ccccc3CC2)nc(-c2ccccn2)n1 | 110 | 69 | 12 | 3.2 to 3.6 | 1.5 to 1.8 | 400 | – | – | – | – |
| CN(C)C/C=C/C(=O)Nc1cccc(C(OCCN2CCCCC2)c2cc3nccc(C(=O)O)c3s2)c1 (configuration not stated) | – | – | – | – | – | – | 60 | 5.3 | 24 | IC50 [9]: 0.11 µM; IC50 [19]: 0.18 µM; IC50 [20]: 0.36 µM; IC50 [12]: 0.1 µM; IC50 [13]: 0.11 µM; IC50 [14]: 1.24 µM; Ki [21]: 0.41 µM; Kinact [21]: 0.198 min⁻¹; Ratio [22]: 8 ×10³ /M/s; IC50 [23]: 0.06 µM; inhibition [15]: Active; Activity [16]: Active; inhibition [24]: Tde; IC50 [18]: 0.18 µM; Papp [8]: < 1 ×10⁻⁶ cm/s |
| CCOC(=O)CCNc1cc(N2CCc3ccccc3CC2)nc(-c2ccccn2)n1 | – | – | – | – | – | – | – | – | – | inhibition [25]: Active; inhibition [26]: Active |
| CN1CCCC1CCOC(c1cc2nccc(C(=O)O)c2s1)c1ccccc1Cl (configuration not stated) | – | – | 0.26 | – | – | – | – | 2.2 | 7 | – |
